Bioassay records (PubChem)
Apaf-1 inh = inhibitors of human Apaf-1 apoptosome. 330,000 compounds, 0.71% hits. inhibition, % at 20 µM. O14727. reconstituted apoptosome caspase-3 activity, DEVD-Rh110 fluorescence. AID 489030; active = inhibition of at least 40% at 20 µM;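 also: plate controls were DMSO wells for no effect and DEVD-CHO caspase inhibitor wells for full effect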
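Material: biochemical Apaf-1 apoptosome reconstitution. Medium: Hepes buffer, pH 7.5. Also added: cytochrome c activation, bis-DEVD rhodamine 110 substrate. Timing: 30 min compound preincubation, 50 min activation, room temperature. Measured by: rhodamine 110 fluorescence at Ex 480/Em 540 nm.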
TCR CD3 inh = human TCR-CD3 binding inhibition; inhibition, % at 9.4 µM; 360,000 compounds, 0.37% hits; TAMRA-labeled TCR probe fluorescence, biochemical;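 also: recombinant mutant TCR 2C K166C tagged with TAMRA read by polarization; 0% = receptor in buffer alone and 100% = receptor with positive control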
GSTO1 counter = counter-screen for RBBP9 inhibitors: inhibitors of human GSTO1. recombinant GSTO1, activity-based probe fluorescence polarization. 300,000 compounds, 1.1% hits. AID 1974. inhibition, % at 5.96 µM. P78417;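 active = inhibition above the campaign mean inhibition plus 3 SD, cut at about 35% in these data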;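 also: 0% = GSTO1-1 with DMSO and 100% = wells lacking GSTO1-1 enzyme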
Target sequence (P78417 whole entry, looked up): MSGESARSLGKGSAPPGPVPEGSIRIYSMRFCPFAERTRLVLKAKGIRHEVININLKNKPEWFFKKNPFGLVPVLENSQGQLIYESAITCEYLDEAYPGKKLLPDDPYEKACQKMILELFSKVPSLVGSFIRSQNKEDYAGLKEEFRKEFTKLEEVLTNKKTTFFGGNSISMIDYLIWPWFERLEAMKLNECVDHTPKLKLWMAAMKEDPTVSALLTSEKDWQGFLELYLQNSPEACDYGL
TDP2 inh = blocks human TDP2 phosphodiesterase activity; O95551; recombinant TDP2, T5PNP hydrolysis, p-nitrophenol absorbance 415 nm; inhibition, % at 12.8 µM; 370,000 compounds, 0.34% hits;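 active = inhibition above the mean of all tested compounds plus 3 SD, set per campaign, cut at about 25% in these data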;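 also: 0% = DMSO with enzyme and 100% = buffer with substrate but no TDP2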
Target sequence (O95551 whole entry, looked up): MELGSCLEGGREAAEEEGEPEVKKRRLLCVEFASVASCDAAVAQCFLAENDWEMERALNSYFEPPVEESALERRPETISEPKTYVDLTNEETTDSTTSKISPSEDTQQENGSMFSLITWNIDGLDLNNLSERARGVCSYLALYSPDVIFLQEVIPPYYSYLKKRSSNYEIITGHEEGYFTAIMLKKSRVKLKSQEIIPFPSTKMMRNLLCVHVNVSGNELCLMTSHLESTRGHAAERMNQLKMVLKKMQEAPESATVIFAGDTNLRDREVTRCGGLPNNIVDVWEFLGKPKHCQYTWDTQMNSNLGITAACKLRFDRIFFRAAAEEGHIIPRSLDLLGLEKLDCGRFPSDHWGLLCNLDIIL
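Assay system: Recombinant human TDP2 | Quantity: 120 nM TDP2 per well | Incubation: 2 h at 37 °C | Signal: Epi absorbance | Evaluation: Percent inhibition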
PAD4 inh = inhibitors of human PAD4 | inhibition, % at 6.36 µM | AID 485272 | recombinant PAD4, RCA probe fluorescence polarization | 330,000 compounds, 0.41% hits;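 active = percent inhibition above a cutoff equal to the mean of all tested compounds plus 3 SD, cut at about 15% in these data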;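 also: 0% = PAD4 with RCA probe and DMSO and 100% = probe without PAD4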
SIAE inh = inhibitors of human sialic acid acetylesterase SIAE; SIAE FP-Rh probe binding, fluorescence polarization; inhibition, % at 9.66 µM; 370,000 compounds, 0.69% hits;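 active = inhibition above a cutoff: mean of compounds within the control limits plus 3 SD of those, cut at about 17% in these data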;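 also: 0% = plate median of compound wells and 100% = probe without SIAE protein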
GSTO1 inh conf = confirmation of human GSTO1 inhibitors; shares compounds with GSTO1 counter; inhibition, % at 5.96 µM; recombinant GSTO1, probe fluorescence polarization; 2,400 compounds, 54% hits;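 active = inhibition above the primary screen's cutoff, its mean inhibition plus 3 SD, cut at about 35% in these data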;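 also: loss of polarization as inhibitors block binding of rhodamine sulfonate ester activity probe; 0% = GSTO1 with DMSO and 100% = wells lacking GSTO1 enzyme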
PAD4 FP conf = confirmation of human PAD4 inhibitors. inhibition, % at 6.36 µM. recombinant PAD4, RCA probe fluorescence polarization. shares compounds with PAD4 inh. AID 488796. 1,200 compounds, 28% hits;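 active = mean inhibition across replicates above the hit cutoff set by the earlier primary screen, cut at about 15% in these data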;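 also: inhibitors block active-site labeling by the probe so polarization falls; 0% = PAD4 with probe and DMSO and 100% = probe without PAD4 enzyme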
Apaf-1 inh conf2 = Apaf-1 inhibition, single-dose confirmed | shares compounds with Apaf-1 inh | reconstituted apoptosome, caspase-3 DEVD-Rh110 fluorescence | inhibition, % at 20 µM | 1,800 compounds, 25% hits;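 active = mean inhibition of at least 40% at 20 µM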;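 also: plate controls were DMSO wells for no effect and DEVD-CHO caspase inhibitor control wells for full effect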
Rh110 interf inh = Rh110 signal interference in Apaf-1 inhibitor counter-screen. shares compounds with Apaf-1 inh. Rh110 fluorescence interference, quenched caspase reaction. activation (fluorescence interference), % at 20 µM. 1,800 tested, under 10 active. AID 504615;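 active = signal rise of 40% or more at 20 µM, treated as a fluorescence artifact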
Apaf1 inh interf = counter-screen for Apaf-1 inhibitors: fluorescence interference, dose response; shares compounds with Apaf-1 inh; fluorescence interference counterscreen, Apaf-1 assay format; IC50, µM; 460 tested, under 10 active; call rule not given here
BSA TAMRA ctr = interferes with TAMRA-BSA probe, flagging TCR-CD3 hits; shares compounds with TCR CD3 inh; AID 652035; inhibition, % at 9.4 µM; TAMRA-labeled BSA probe fluorescence counterscreen; 1,200 compounds, 10% hits; in the data active = inhibition above about 23%;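 also: 0% = buffer low control and 100% = reference high control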
TCR-CD3 inh conf = confirmation of human TCR-CD3 interaction inhibitors. shares compounds with TCR CD3 inh. inhibition, % at 9.4 µM. TAMRA-labeled TCR probe fluorescence binding assay. 1,200 compounds, 48% hits
TDP2 inh conf = human TDP2 inhibition, confirmation; shares compounds with TDP2 inh; 1,100 compounds, 22% hits; recombinant human TDP2, absorbance read-out; inhibition, % at 12.8 µM; in the data active = inhibition above about 25%;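 also: 0% = vehicle with enzyme and 100% = no enzyme buffer only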
Active calls of the source: *; . = not tested or not shown. Sampled rows, rich in hits. Any-hit rate of the full collection: about 2.4%. Rule as the data show it, unless noted: active = inhibition above about 19%; inactive = the rest.

SMILES	Apaf-1 inh	TCR CD3 inh	GSTO1 counter	TDP2 inh	PAD4 inh	SIAE inh	GSTO1 inh conf	PAD4 FP conf	TDP2 inh conf	others
S=C(Nc1ccc2nsnc2c1)N1CCCCCC1	93*	5	77*	62*	50*	5	79*	-4	68*	Apaf-1 inh conf2=12;Rh110 interf inh=5
Cc1ccc(NC2=C(N3CCOCC3)C(=O)c3ccccc3C2=O)cc1	59*	2	48*	60*	-13	-4	21	.	51*	Apaf-1 inh conf2=81*;Rh110 interf inh=9;Apaf1 inh interf=>100
CC(=O)N(/N=C1\Sc2ccccc2C1=O)c1ccccc1C	90*	-3	41*	63*	-18	-21	71*	.	63*	Apaf-1 inh conf2=85*;Rh110 interf inh=11;Apaf1 inh interf=>100
CCOc1ccc2noc3c2c1C(=O)c1ccccc1-3	76*	11	40*	39*	135*	17*	13	131*	34*	Apaf-1 inh conf2=56*;Rh110 interf inh=-20
CCCCn1c(NS(=O)(=O)c2ccccc2)c(S(=O)(=O)c2ccc(C)cc2)c2nc3ccccc3nc21	.	-3	92*	89*	66*	5	83*	-5	95*
COCCN1C=C2C(=O)C(C)(OC(=O)C3CCCC3)C(=O)C(c3ccccc3)=C2C=C1CCCC(=O)OC (stereo not drawn)	30	-1	45*	30*	-6	12	26	.	22
Cc1ccc2nc(C3CCN(CC(=O)Nc4ccc5c(c4)OCCO5)CC3)[nH]c2c1	9	7	5	-7	2	0	.	.	.
CCOc1ccc(NC(=S)Nc2ccc3nsnc3c2)cc1	-14	8	87*	72*	76*	3	81*	.	74*
CN(C)c1ccc(-c2csc(C(O)c3ccc(F)cc3)n2)cc1 (stereo not drawn)	.	-3	.	3	.	8	.	.	.
O=C(NCc1ccccc1)c1cccc(OCC(=O)N2CCN(C(=O)c3ccco3)CC2)c1	18	4	22	8	-2	3	.	.	.
Cc1ccccc1NC(=O)CN1CCCC1	.	3	.	3	.	0	.	.	.
COC(=O)c1cc(C#N)c(Oc2ccccc2OC)nc1C	4	1	-2	-2	-3	6	.	.	.
O=C1/C(=C/C=C/c2ccco2)SC(=S)N1c1ccc(O)cc1	12	10	46*	26*	-14	9	24	.	14
COc1cccc(/C=N/Nc2nnc(C)n2N)c1O	3	-3	41*	41*	39*	6	1	0	1
Nc1ccc2nn(-c3cccc4ccccc34)nc2c1	96*	2	61*	36*	2	17	7	.	36*	Apaf-1 inh conf2=75*;Rh110 interf inh=12;Apaf1 inh interf=>100
CCOC(=O)c1ccc2ncc(C(=O)OCC)c(NCCN3CCOCC3)c2c1	-1	7	-2	-16	-1	10	.	.	.
Cc1cc(=O)n(-c2ccccc2Cl)[nH]1	33	2	48*	59*	33*	2	5	4	10
CCCNC1=C(N(C(C)=O)c2cccc(F)c2)C(=O)c2ccccc2C1=O	.	0	55*	26*	18*	1	41*	-5	25*
CC(=O)Nc1ccc(Sc2ccccc2C(=O)Nc2ccc(F)cc2)cn1	0	9	-2	12	0	2	.	.	.
CCCN(CC1CC1)C(=O)c1oc(=O)c2ccccc2c1-c1ccc(C)cc1	.	.	.	-6	.	1	.	.	.
CC1(C(=O)NS(=O)(=O)c2ccccc2Cl)CCN1C(=O)CCc1ccc(Cl)cc1Cl (stereo not drawn)	.	2	.	3	.	3	.	.	.
Cc1cc(S(=O)(=O)N2CCN(C(=O)CCC(=O)N3CCOCC3)CC2)ccc1Br	10	2	8	7	-1	-2	.	.	.
O=C1C=C(N2CCCCC2)c2ccccc2C1=O	98*	1	91*	70*	65*	9	88*	61*	85*	Apaf-1 inh conf2=100*;Rh110 interf inh=3;Apaf1 inh interf=>100
CC(=O)Oc1ccc2occ(/C=N/c3cc(=O)[nH]c(=S)[nH]3)c(=O)c2c1	-12	19*	73*	6	6	-3	12	.	.	BSA TAMRA ctr=-7;TCR-CD3 inh conf=13
Cc1ccc(S(=O)(=O)c2c(N)n(CCCO)c3nc4ccccc4nc23)cc1	18	-2	60*	54*	-18	-9	9	.	-7
SMILES	Apaf-1 inh	TCR CD3 inh	GSTO1 counter	TDP2 inh	PAD4 inh	SIAE inh	GSTO1 inh conf	PAD4 FP conf	TDP2 inh conf	others
CCc1nnc(N/N=C/c2cc(Br)c(O)cc2O)n1N	22	0	68*	37*	37*	9	13	.	3
Cc1[nH][nH]c(=O)c1C(c1ccc(-c2ccccc2C(=O)O)o1)c1c(C)[nH][nH]c1=O	.	-5	70*	45*	51*	0	8	-6	39*
O=C(O)/C=C/C(=O)Nc1ccc(O)cc1	-22	20*	59*	34*	60*	7	8	4	31*	BSA TAMRA ctr=4;TCR-CD3 inh conf=7
O=C(COC(=O)/C=C/c1cccc([N+](=O)[O-])c1)Nc1cccnc1Cl	0	4	.	-10	6	0	.	.	.
O=C1Nc2ccccc2C1=Nc1cccc([N+](=O)[O-])c1	1	11	9	5	5	5	.	.	.
Cc1cccc(NC(=S)NC2CC3CCCC(C2)N3Cc2ccco2)c1 (stereo not drawn)	7	3	8	7	2	11	.	.	.
O=C(CCCOc1ccc(Cl)cc1Cl)Nc1cc(S(=O)(=O)N2CCOCC2)ccc1N1CCOCC1	.	5	.	11	.	-4	.	.	.
CN(C)c1ccc(C=Nc2ccccc2)cc1	-18	-5	2	12	-2	2	.	.	.
Cc1ccc(C(c2nnnn2C2CCCC2)N2CCN3CCCC3C2)cc1 (stereo not drawn)	5	-6	-3	-8	4	4	.	.	.
